High-throughput results as filed in PubChem.
The list is not random: actives were taken first. Their share in the collection is about 1.4%.
CAL PDZ FP-1 – untagged CAL PDZ binding inhibitors, primary screen, biochemical, fluorescence polarization, HTS | purified CAL PDZ, TMR-peptide fluorescence polarization, 1 h | inhibition, % at 24.9 µM | hit rate 0.92% among 300,000;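 active = mean inhibition of at least 30% with at least half of replicates also reaching 30%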
Dyrk1A ADPGlo – rat Dyrk1A kinase inhibitors, primary screen, biochemical, single point, plate reader; ADP-Glo luminescence, NFATc1 peptide; inhibition, % at 12.5 µM; hit rate 0.43% among 310,000; AID 504441, 2011; in the data active = inhibition above about 50%
CAL PDZ FP-2 – CAL PDZ peptide-binding inhibitors, primary screen, biochemical, fluorescence polarization, Cer-tagged CAL PDZ, HTS; AID 504414, 2011; inhibition, % at 20 µM; Golgi-associated PDZ and coiled-coil motif-containing protein (Homo sapiens), Q9HD26; purified CAL PDZ, TMR-peptide fluorescence polarization, 1 h; hit rate 0.02% among 330,000;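 active = highest replicate inhibition of at least 40%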
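Material: tagged CAL PDZ domain; buffer or medium: 25 mM sodium phosphate pH 7.4, 150 mM NaCl, TCEP, IgG, Thesit; compound dosing: single point, 20 µM; schedule: 1 h incubation at room temperature before polarization reading; measured by: FP readout, S and P plane fluorescence; read-out basis: percent inhibition from loss of millipolarization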
PvdQ inh – P. aeruginosa PvdQ acylase inhibitors, primary screen, biochemical, fluorescence, plate reader and imaging, single point | PvdQ acylase [Pseudomonas aeruginosa LESB58] | purified PvdQ acylase | inhibition, % at 10 µM | hit rate 0.063% among 340,000; in the data active = inhibition above about 30%, passing the limit was not always enough
CDK5 p35 inh – inhibitors of human CDK5/p35 kinase, primary screen, biochemical, single concentration; inhibition, % at 10 µM; Recombinant CDK5/p35, ADP-Glo luminescence, 60 min; Cyclin-dependent kinase 5 (Homo sapiens) + Cyclin-dependent kinase 5 activator 1 (Homo …; AID 488839, 2010; hit rate 0.01% among 330,000;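 active = highest replicate inhibition of at least 50% and at least 75% of replicates reaching 50%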
Target sequence (Q00535 whole entry, looked up): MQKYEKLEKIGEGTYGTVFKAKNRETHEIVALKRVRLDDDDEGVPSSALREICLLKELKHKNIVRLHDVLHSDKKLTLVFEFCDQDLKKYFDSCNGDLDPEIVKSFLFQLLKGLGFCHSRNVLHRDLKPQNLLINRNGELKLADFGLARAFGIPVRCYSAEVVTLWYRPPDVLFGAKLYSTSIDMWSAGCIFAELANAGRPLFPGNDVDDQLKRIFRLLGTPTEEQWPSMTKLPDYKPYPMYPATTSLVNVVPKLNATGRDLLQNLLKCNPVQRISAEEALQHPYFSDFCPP
Target sequence (Q15078 whole entry, looked up): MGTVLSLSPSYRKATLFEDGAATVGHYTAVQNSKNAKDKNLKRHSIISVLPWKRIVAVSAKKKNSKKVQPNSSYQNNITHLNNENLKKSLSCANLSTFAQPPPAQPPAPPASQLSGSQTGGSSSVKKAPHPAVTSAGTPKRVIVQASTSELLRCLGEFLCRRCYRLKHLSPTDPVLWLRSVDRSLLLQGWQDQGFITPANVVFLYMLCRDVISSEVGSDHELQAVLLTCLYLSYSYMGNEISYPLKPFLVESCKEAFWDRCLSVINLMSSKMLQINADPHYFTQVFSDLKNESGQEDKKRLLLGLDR
TbMetRS inhib – T. brucei MetRS inhibitors, primary screen, biochemical, luminescence. methionyl-tRNA synthetase (Trypanosoma brucei brucei). purified T. brucei MetRS, ATP depletion, Kinase-Glo luminescence. inhibition, % at 11.9 µM. hit rate 0.4% among 360,000;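 active = inhibition above a per-plate cutoff of the control wells' mean inhibition plus 3 SD, cut at about 5.5% in these data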
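Material – parasite MetRS enzyme · Medium – HEPES-MgCl2-KCl buffer plus DTT, spermine, BSA, pyrophosphatase · Reagent – ATP, methionine and E. coli bulk tRNA substrates · Times – 15 min enzyme-compound preincubation, 2 h reaction, 10 min detection, 25 °C · Measured by – luminescence of leftover ATP · Evaluation – percent inhibition relative to median high and low control wells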
ADP-Glo artifact – ADP-Glo luciferase interference without Dyrk1A, dose response, artefact control for Dyrk1A inhibitor project, biochemical, luminescence, cherry-pick, set 02; shares compounds with Dyrk1A ADPGlo; ADP-Glo luciferase artifact assay, no Dyrk1A; AC50, µM (titrated, usually from 12 µM); 1,300 tested, under 10 active; AID 588348, 2011;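 active = fitted half-maximal dose AC50 no more than ten times the top valid tested dose, with luminescence dropping as dose rises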
A number is an active result.

For CCCCN(C=O)c1c(CC)nc2c(OCCOc3ccccc3)cccn12 the results were TbMetRS inhib inactive.
For Oc1ccc(C2=Nn3c(nnc3-c3ccco3)SC2)cc1O the results were CAL PDZ FP-1 inactive, Dyrk1A ADPGlo 79, CAL PDZ FP-2 inactive, PvdQ inh inactive, CDK5 p35 inh inactive, TbMetRS inhib inactive and ADP-Glo artifact inactive.
Screening COc1cccc(NC(=S)N2CCN(S(=O)(=O)c3ccc(F)cc3)CC2)c1 returned CAL PDZ FP-1 inactive, Dyrk1A ADPGlo inactive, CAL PDZ FP-2 inactive, PvdQ inh inactive, CDK5 p35 inh inactive and TbMetRS inhib inactive.
Screening COC(=O)C[C@@H]1OC[C@H](Cc2ccccc2)N1S(=O)(=O)c1ccc(C)cc1 returned TbMetRS inhib inactive.
Screening Cc1cc(Nc2ccccc2)nc(-c2ccccc2O)n1 returned CAL PDZ FP-1 inactive, Dyrk1A ADPGlo inactive, CAL PDZ FP-2 inactive, PvdQ inh inactive, CDK5 p35 inh inactive and TbMetRS inhib inactive.
Screening O=C(O)Cc1sc(Nc2cccc3ccccc23)nc1-c1ccccc1 returned CAL PDZ FP-1 inactive, Dyrk1A ADPGlo inactive, CAL PDZ FP-2 inactive, PvdQ inh inactive, CDK5 p35 inh inactive and TbMetRS inhib inactive.
CC(C)N(Cc1ccccc1)C(=O)CN1c2cccc3cccc(c23)S1(=O)=O was read as CAL PDZ FP-1 inactive, Dyrk1A ADPGlo inactive, CAL PDZ FP-2 inactive, PvdQ inh inactive, CDK5 p35 inh inactive and TbMetRS inhib inactive.
COc1ccccc1N=c1oc2cc(O)ccc2cc1C(N)=O was read as CAL PDZ FP-1 inactive, Dyrk1A ADPGlo 93, CAL PDZ FP-2 inactive, PvdQ inh inactive, CDK5 p35 inh inactive, TbMetRS inhib inactive and ADP-Glo artifact inactive.
For CC(=O)Nc1ccc(Nc2cc(C)nc3c(-c4ccccc4)cnn23)cc1 the results were CAL PDZ FP-1 inactive, Dyrk1A ADPGlo 55, CAL PDZ FP-2 inactive, PvdQ inh inactive, CDK5 p35 inh inactive, TbMetRS inhib inactive and ADP-Glo artifact inactive.
Screening Cc1ccc([C@H]2C(C(=O)O)=CCN2S(=O)(=O)c2ccc(C)cc2)cc1 returned TbMetRS inhib inactive.
For CC1(C(=O)NCc2cccs2)Cc2c(-c3ccc4c(c3)OCO4)ccnc2O1 (stereo unspecified) the results were TbMetRS inhib inactive.
`c1cnc2ncc3sccc3c2c1` gave CAL PDZ FP-1 inactive, Dyrk1A ADPGlo 59, CAL PDZ FP-2 inactive, PvdQ inh inactive, CDK5 p35 inh inactive, TbMetRS inhib inactive and ADP-Glo artifact inactive.
c1cnc2ccc(-c3ccc4ncccc4c3)cc2c1 was read as CAL PDZ FP-1 inactive, Dyrk1A ADPGlo 87, PvdQ inh 47, CDK5 p35 inh inactive, TbMetRS inhib inactive and ADP-Glo artifact inactive.
For Cc1cc2c(cc1C)-n1nnnc1C(N1CCN(c3ccccn3)CC1)C(c1ccc3c(c1)OCO3)=N2 (stereo unspecified) the results were TbMetRS inhib inactive.
Screening CNc1cccc(-c2cc(OC)ccc2OC)n1 returned TbMetRS inhib inactive.
`c1ccc(Cc2nnc3sc(-c4ccc5c(c4)OCCO5)nn23)cc1` gave Dyrk1A ADPGlo 80, CAL PDZ FP-2 inactive, PvdQ inh inactive, CDK5 p35 inh inactive, TbMetRS inhib inactive and ADP-Glo artifact inactive.
`COc1ccc(C=C2C(=O)c3ccccc3C2=O)cc1O` gave CAL PDZ FP-1 inactive, Dyrk1A ADPGlo 84, CAL PDZ FP-2 inactive, PvdQ inh inactive, CDK5 p35 inh inactive, TbMetRS inhib inactive and ADP-Glo artifact inactive.
`Cc1noc(C)c1-c1ccc(C(=O)Nc2cccc(C(F)(F)F)c2)c2occc12` gave TbMetRS inhib inactive.
Screening O=C(COc1ccccc1)Nc1cccc(-c2nn[nH]n2)c1 returned CAL PDZ FP-1 inactive, Dyrk1A ADPGlo 70, CAL PDZ FP-2 inactive, PvdQ inh inactive, CDK5 p35 inh inactive, TbMetRS inhib inactive and ADP-Glo artifact inactive.
Screening NS(=O)(=O)c1ccc(-c2ccc(/C=C3\NC(=S)NC3=O)o2)cc1 returned CAL PDZ FP-1 inactive, Dyrk1A ADPGlo 75, CAL PDZ FP-2 inactive, PvdQ inh inactive, CDK5 p35 inh inactive, TbMetRS inhib inactive and ADP-Glo artifact inactive.
`O=C(O)c1cncc(C#Cc2ccccc2)c1` gave CAL PDZ FP-1 inactive, Dyrk1A ADPGlo inactive, CAL PDZ FP-2 inactive, PvdQ inh inactive, CDK5 p35 inh inactive and TbMetRS inhib inactive.
Screening CC1(Cc2ccc(F)c(Cl)c2)C(=O)Nc2c(Cl)cccc21 (stereo unspecified) returned TbMetRS inhib inactive.
Screening COc1cc(/C=C2\SC(N)=NC2=O)ccc1O returned CAL PDZ FP-1 inactive, Dyrk1A ADPGlo 90, CAL PDZ FP-2 inactive, PvdQ inh inactive, CDK5 p35 inh inactive, TbMetRS inhib inactive and ADP-Glo artifact inactive.
For S=c1[nH]c2ccccc2n2c(=S)[nH]nc12 the results were CAL PDZ FP-1 inactive, Dyrk1A ADPGlo 56, CAL PDZ FP-2 inactive, PvdQ inh inactive, CDK5 p35 inh inactive, TbMetRS inhib inactive and ADP-Glo artifact inactive.
For O=C(/C=C/c1ccco1)c1ccccc1O the results were CAL PDZ FP-1 inactive, Dyrk1A ADPGlo inactive, CAL PDZ FP-2 inactive, PvdQ inh inactive, CDK5 p35 inh inactive and TbMetRS inhib inactive.
Screening COc1ccc(C(=O)c2sc(Nc3ccccc3F)nc2N)cc1 returned CAL PDZ FP-1 inactive, Dyrk1A ADPGlo 61, CAL PDZ FP-2 inactive, PvdQ inh inactive, CDK5 p35 inh inactive, TbMetRS inhib inactive and ADP-Glo artifact inactive.
`N#CC(C#N)=C1NC(N)=C(C#N)C(c2ccccc2)=C1C#N` gave CAL PDZ FP-1 inactive, Dyrk1A ADPGlo 66, CAL PDZ FP-2 inactive, PvdQ inh inactive, CDK5 p35 inh inactive, TbMetRS inhib inactive and ADP-Glo artifact inactive.
For O=C1CCCN1CCCNc1nc(NCc2cccs2)nc2ccsc12 the results were TbMetRS inhib inactive.
